DNMT1 block – human DNMT1 methyltransferase inhibitors, primary screen, biochemical, molecular beacon, fluorescence, HinP1I cleavage, uHTS | 360,000 compounds, 0.83% hits | DNA (cytosine-5)-methyltransferase 1 (Homo sapiens), P26358 | inhibition (reported as % activation of signal), % at 10 µM | AID 588458, 2011; in the data active = inhibition above about 50%
NadD inh – inhibitors of S. aureus NadD, primary screen, biochemical, colorimetric, uHTS; Nicotinate-nucleotide adenylyltransferase NadD (Staphylococcus aureus N315); purified NadD enzyme, colorimetric absorbance read-out; inhibition, % at 20 µM; 360,000 compounds, 0.78% hits; in the data active = inhibition above about 26%
Scp1 inh – Scp-1 phosphatase inhibitors, primary screen, biochemical, colorimetric, uHTS | inhibition, % at 20 µM | Recombinant Scp1, phosphopeptide, malachite green phosphate absorbance | 340,000 compounds, 0.88% hits | AID 493091, 2011;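 active = inhibition above about 50% at 20 µM, limit read from the data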
Target sequence (Q9GZU7 76-261 limits assumed): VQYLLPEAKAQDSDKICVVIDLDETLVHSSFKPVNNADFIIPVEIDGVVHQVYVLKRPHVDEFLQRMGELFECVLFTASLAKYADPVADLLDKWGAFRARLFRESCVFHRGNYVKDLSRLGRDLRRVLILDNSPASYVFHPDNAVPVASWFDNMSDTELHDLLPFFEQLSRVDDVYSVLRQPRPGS
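Material: truncated SCP-1 phosphatase (76-261aa) / Buffer or medium: 50 mM Tris acetate pH 5.5, 0.005% Tween-20, 10 mM MgCl2 / Compound dosing: one concentration, 20 µM, with 1.0% DMSO / Incubation: 45 min room-temperature reaction, 5 min colour, 30 min stabiliser / Detection: colorimetric free-phosphate detection, absorbance 630 nm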
LMPTP inh – LMPTP phosphatase inhibitors, primary screen, biochemical, fluorescence intensity, uHTS. Low molecular weight phosphotyrosine protein phosphatase (Homo sapiens), P24666. inhibition, % at 20 µM. recombinant LMPTP-A, OMFP fluorogenic substrate. AID 651560, 2012. 360,000 compounds, 0.22% hits;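 active = compounds that cut the enzyme signal by at least half of the control window in the single-dose screen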
Target sequence (P24666 whole entry, looked up): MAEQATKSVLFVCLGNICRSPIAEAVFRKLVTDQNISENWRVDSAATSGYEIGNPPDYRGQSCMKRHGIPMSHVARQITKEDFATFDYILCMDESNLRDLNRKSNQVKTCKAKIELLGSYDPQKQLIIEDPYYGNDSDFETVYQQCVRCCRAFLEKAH
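Test system: LMPTP-A phosphatase enzyme; input: 0.625 nM LMPTP-A final; reagent: OMFP substrate, 400 µM final; compound dosing: 20 µM single dose, 3% DMSO; incubation: 50 min dark incubation at room temperature; measured by: endpoint fluorescence intensity from OMFP dephosphorylation; measure: % inhibition relative to no-enzyme and uninhibited control wells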
SUMO1 PPI mod – modulators of SUMO1 protein-protein interactions, primary screen, biochemical, uHTS. Small ubiquitin-related modifier 1 (Homo sapiens), P63165. SUMO1 binding to a labelled peptide, TR-FRET, 1 h. inhibition, % at 20 µM. 360,000 compounds, 0.33% hits. AID 602429, 2012; in the data active = inhibition above about 37%
Target sequence (P63165 whole entry, looked up): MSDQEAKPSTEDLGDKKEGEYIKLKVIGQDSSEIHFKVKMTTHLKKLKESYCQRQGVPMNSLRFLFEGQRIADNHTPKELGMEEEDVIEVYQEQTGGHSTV
STEP block – STEP phosphatase inhibitors, primary screen, biochemical, fluorescence intensity, uHTS | AID 588621, 2011 | Tyrosine-protein phosphatase non-receptor type 5 (Homo sapiens), P54829 | recombinant STEP, OMFP fluorogenic substrate | 360,000 compounds, 0.25% hits | inhibition, % at 20 µM;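 active = inhibition at 20 µM, scaled per plate between control wells, above about 37%, limit read from the data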
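System: isolated STEP enzyme; schedule: 20 min enzyme reaction at room temperature, protected from light; medium: Bis-Tris buffer pH 6.0, 2.5 mM DTT, 0.005% Tween 20; signal: fluorescence, 480/540 nm; dosing: single compound dose of 20 µM, 1% DMSO final; also added: OMFP substrate, 25 µM final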
Scp-1 conf – Scp-1 phosphatase inhibitors, retest, confirmation, biochemical, colorimetric, single concentration; shares compounds with Scp1 inh; recombinant SCP-1 catalytic domain, phosphate release, malachite green absorbance; inhibition, % at 20 µM; 2,500 compounds, 61% hits
Scp-1 MG ctr – colorimetric readout interference by compounds, confirmation, artefact control for Scp-1 inhibitor project, biochemical, single concentration. 2,500 tested, under 10 active. Colorimetric interference counterscreen, malachite green absorbance 630 nm. shares compounds with Scp1 inh. apparent inhibition (interference), % at 20 µM. AID 540313, 2011;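 also: compounds added after enzyme reaction finished so only phosphate colour detection is probed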
Scp1 DSF – Scp-1 binding by thermal shift, confirmation, orthogonal assay for Scp-1 inhibitor project, biophysical, differential scanning fluorimetry. shares compounds with Scp1 inh. Recombinant SCP1, Sypro Orange thermal shift Tm. thermal shift relative to vanadate control, % at 40 µM. 1,500 compounds, 25% hits;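 active = substances whose mean melting-temperature shift, as a percentage of the reference inhibitor's shift, reaches about 5.3%, limit read from the data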
A number is an active result; . = inactive; / = no result given. In the library only some 2.3% were active in any assay of this set; here they are far more common.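 The calls were made as follows, unless noted: active = inhibition of at least 30% at 20 µM; inactive = the rest.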

SMILES | DNMT1 block | NadD inh | Scp1 inh | LMPTP inh | SUMO1 PPI mod | STEP block | Scp-1 conf | Scp-1 MG ctr | others
O=c1c2cc(-c3ccccc3)sc2nc2n1N=C(c1ccccc1)CS2 | . | . | 108 | . | . | . | 59 | . | Scp1 DSF=.
O=C(CSc1nc(-c2ccc(F)cc2)nc2ccc(F)cc12)Nc1cccc(C(=O)O)c1 | . | . | 72.0 | . | . | . | 75.2 | . | Scp1 DSF=.
CCOC(=O)[C@]12CCCC=C1N(Cc1ccccc1)C(=O)[C@H](CC(=O)NCCCN1CCCC1=O)C2 | / | / | / | . | . | / | / | /
Cc1cccc(C)c1NC(=O)CSc1nnc(NC(=O)c2ccccc2C(=O)O)s1 | . | . | 65 | . | . | . | . | .
O=C(N/N=C/c1ccccn1)c1cc(-c2ccc(Br)s2)[nH]n1 | . | . | 67.2 | . | . | . | 51.9 | . | Scp1 DSF=.
CCCCN(C)c1c(C)nc2ccc(C(=O)NCCCn3ccnc3)cn12 | . | . | / | . | . | . | / | /
O=C(O)CCN1C(=O)c2ccc(NC(=O)C(c3ccccc3)c3ccccc3)cc2C1=O | . | . | 67 | . | . | . | . | .
O=C(Nc1ccc(N2CCOCC2)cc1)Nc1ccc2nc(-c3ccco3)c(-c3ccco3)nc2c1 | . | . | . | . | . | . | / | /
COc1ccc(S(=O)(=O)NC(=O)C2(C)CCN2C(=O)c2c(C)noc2C)cc1 (centres undefined) | . | . | / | . | . | . | / | /
C/C(=N\OCC(=O)OCC(=O)N(Cc1ccccc1)C(C)(C)C)c1ccc2c(c1)OCO2 | . | . | . | . | . | . | / | /
CCOC(=O)COc1ccccc1/C=N\NC(=O)c1cc2c(ccc3ccccc32)o1 | . | . | 83.7 | . | . | . | 39.4 | . | Scp1 DSF=.
C/C(N)=C(/C#N)C(=O)CSc1nnc(Nc2cccc(C)c2)s1 | . | . | 64.0 | . | . | . | 74.3 | . | Scp1 DSF=.
Cc1ccc(/C=N/NC(=O)CCCOc2ccc(Cl)cc2Cl)cc1[N+](=O)[O-] | . | . | 58.5 | . | . | . | 37.8 | . | Scp1 DSF=.
CCOc1ccccc1NC(=O)COc1cccnc1[N+](=O)[O-] | . | . | . | . | . | . | / | /
CCN(CC)S(=O)(=O)c1cccc(NC(=O)COC(=O)/C=C/c2ccco2)c1 | . | . | . | . | . | . | / | /
Cc1ccc(OC(=O)CCNC(=O)c2ccccc2Cl)c(Br)c1 | . | . | . | . | . | . | / | /
CCCCc1c(O)nc(SCC(=O)Nc2ccc(OC)cc2)n(-c2ccc(C)c(C)c2)c1=O | . | . | / | . | . | . | / | /
N#C/C(=C\c1cc2c(cc1Br)OCO2)c1ccc(C(=O)O)cc1 | . | . | 52 | . | . | . | 68 | . | Scp1 DSF=.
CNC(=S)N=Nc1c(O)[nH]c2ccc(C(C)C)cc12 | . | . | . | . | . | . | / | /
O=C(O)c1ccc(Nc2ncnc3c2cnn3Cc2ccccc2)cc1 | . | . | . | . | . | . | / | /
O=C(COC(=O)c1nc(Cl)c(Cl)c(Cl)c1Cl)NCc1ccccc1 | . | . | . | . | . | . | / | /
C(=Nc1cccc2c(N=Cc3ccco3)cccc12)c1ccco1 | . | . | . | . | . | . | / | /
CCOc1ccc(/C=C2\SC(=S)N(CCC(=O)Nc3cccc(C(=O)O)c3)C2=O)cc1 | . | . | 85.5 | 73.6 | . | 54.4 | 60.7 | . | Scp1 DSF=37.3
O=C(COC(=O)COc1ccccc1)NCc1ccco1 | . | . | . | . | . | . | / | /
CCOc1ccc(C2Nc3cccc4cccc(c34)N2)cc1OC | . | . | . | . | . | . | / | /
SMILES | DNMT1 block | NadD inh | Scp1 inh | LMPTP inh | SUMO1 PPI mod | STEP block | Scp-1 conf | Scp-1 MG ctr | others
COCCN(C(=O)Cn1nnc2ccccc21)C(C(=O)NC1CCCCC1)c1ccc(OC)cc1OC (centres undefined) | . | . | 71 | . | . | . | 48 | . | Scp1 DSF=.
O=C(NCC(c1ccc(F)cc1)N1CCOCC1)c1ccco1 (centres undefined) | . | . | . | . | . | . | / | /
CCC1=Nc2cc(C(=O)NCCCOC(C)C)ccc2Sc2ccccc21 | . | . | 62.8 | . | . | . | . | .
Cc1cc(C(=O)NNC(=S)Nc2ccccc2)nn1C | . | . | . | . | . | . | / | /
Cc1cccc(C)c1NC(=O)C(c1cc2ccccc2o1)N1CCC(c2ccccc2)CC1 (centres undefined) | / | / | / | . | . | / | / | /
CCc1ccc(NC(=O)CS(=O)CC(=O)Nc2ccc(F)cc2F)cc1 (centres undefined) | . | . | 93.7 | . | . | . | 89.0 | . | Scp1 DSF=.
CC(C)c1cc(C(=O)NC2CCCCC2)no1 | . | . | 73 | . | . | . | . | .
Cc1ccc(SCC(=O)OCC(=O)N(CC(C)C)c2c(N)n(Cc3ccccc3)c(=O)[nH]c2=O)c(C)c1 | . | . | . | . | . | . | / | /
NNC(=O)Cn1c(-c2ccccc2)cc(=O)n2ncnc12 | . | . | 69.2 | . | . | . | . | .
Cc1ccc(NC2CCCCC2NS(=O)(=O)c2ccc(Cl)cc2)cc1 (centres undefined) | . | . | . | . | . | . | / | /
Cc1ccc(NS(=O)(=O)c2ccc3[nH]c(=O)c(=O)[nH]c3c2)cc1Cl | . | . | . | . | . | . | / | /
CCN(CC(=O)NCc1cccs1)C(=O)COc1cccc(C(F)(F)F)c1 | . | . | . | . | . | . | / | /
Cn1c(NC(=O)c2ccc(C(C)(C)C)cc2)cc(=O)n(C)c1=O | . | . | . | . | . | . | . | .
COc1ccccc1CNC(=O)COC(=O)/C=C/c1ccc2c(c1)OCO2 | . | . | . | . | . | . | / | /
C/C(=N\NC(=O)c1ccc(NS(=O)(=O)c2cccs2)cc1)c1ccc(C(C)(C)C)cc1 | . | . | . | . | . | . | / | /
COc1ccccc1NS(=O)(=O)c1ccc(C(=O)NCCCN2CCOCC2)cc1 | . | . | . | . | . | . | / | /
C=CCSc1nnc(NC(=O)CSc2nc(CCC)cc(=O)[nH]2)s1 | . | . | 52.8 | . | . | . | . | .

Screening data from PubChem BioAssay.
